In ChEMBL document CHEMBL3400037, “Bis-3-chloropiperidines containing bridging lysine linkers: Influence of side chain structure on DNA alkylating activity” (Bioorg Med Chem, 2015):
Active and inactive are the calls of the source. No cut-off for these calls is given here.

Key:
Escherichia coli [1] = assay: Induction of Escherichia coli supercoiled plasmid pBR322 DNA cleavage at 0.5 uM after 3 hrs at 37 degC using ethidium bromide by gel electrophoresis
Outline: (§1)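 Supercoiled pBR322 (3.5 nM) incubated with agent at 0.5, 5 or 50 µM in BPE buffer pH 7.4 for 3 h at 37 °C. Agent diluted fresh in water from DMSO stock. Products resolved on 1% agarose gel in 1× TAE and stained with ethidium bromide. Controls on gel were supercoiled, EcoRI-linearised and open circular plasmid markers. Chlorambucil at 50 µM was the reference agent.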

Escherichia coli [2] = assay: Induction of Escherichia coli supercoiled plasmid pBR322 DNA cleavage at 0.5 uM to 50 uM after 3 hrs at 37 degC using ethidium bromide by gel electrophoresis
Outline: (§2)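 Supercoiled pBR322 (3.5 nM) incubated with agent at 0.5, 5 or 50 µM for 3 h at 37 °C in bisphosphate–EDTA (BPE) buffer, pH 7.4; chlorambucil 50 µM as control. Dilutions freshly made in water from 8 mM DMSO stock. Forms resolved on 1% agarose in 1× TAE, ethidium bromide-stained; supercoiled, EcoRI-linearised and nicked open-circular plasmid as markers.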

[3] = Induction of alkylation of 5'-FAM-labeled scrambled duplex oligonucleotide DNA (unknown origin) at guanine residues at 5 to 50 uM after 24 hrs by sequencing gel analysis
Escherichia coli [4] = assay: Induction of Escherichia coli supercoiled plasmid pBR322 DNA cleavage at 50 uM after 3 hrs at 37 degC using ethidium bromide by gel electrophoresis; outline: as §1
Escherichia coli [5] = assay: Induction of Escherichia coli supercoiled plasmid pBR322 DNA cleavage at 50 uM after 24 hrs using ethidium bromide by gel electrophoresis
Outline: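 Supercoiled pBR322 (3.5 nM) incubated with agent in BPE buffer pH 7.4 at ambient temperature for 24 h. Products resolved on 1% agarose gel in 1× TAE and stained with ethidium bromide. Supercoiled, linear and open circular plasmid markers were run alongside.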

Escherichia coli [6] = assay: Induction of Escherichia coli supercoiled plasmid pBR322 DNA cleavage at 0.5 uM to 50 uM after 24 hrs using ethidium bromide by gel electrophoresis
Outline: (§3)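 Supercoiled pBR322 (3.5 nM) exposed to agent at 24 h at ambient temperature in BPE buffer, pH 7.4; chlorambucil as control. Supercoiled, open-circular and linear forms separated by 1% agarose electrophoresis in 1× TAE, ethidium bromide-stained, with supercoiled, linear (EcoRI-cut) and nicked plasmid controls.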

Escherichia coli [7] = assay: Induction of Escherichia coli supercoiled plasmid pBR322 DNA cleavage at 5 uM after 3 hrs at 37 degC using ethidium bromide by gel electrophoresis; outline: as §1
[8] = Reactive aziridinium ion formation in distilled water assessed as electrophilic aziridinium formation at 80 uM at 37 degC after 15 mins by ESI-MS analysis; format: physicochemical; conditions: buffer, 0.25 h
Outline: (§4)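 An 80 µM solution of agent in distilled water was kept at 37 °C. Aliquots were taken at 0, 15, 30, 45, 60 and 120 min, diluted with methanol and analysed by ESI-MS for hydroxyl-substituted and aziridinium ion species.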

[9] = Reactive aziridinium ion formation in distilled water assessed as dihydroxyl substituted product formation at 80 uM at 37 degC after 15 mins by ESI-MS analysis; format: physicochemical; conditions: buffer, 0.25 h; outline: as §4
Escherichia coli [10] = assay: Binding affinity to Escherichia coli supercoiled plasmid pBR322 DNA at 50 uM after 3 hrs at 37 degC using ethidium bromide by gel electrophoresis; outline: as §2
Escherichia coli [11] = assay: Binding affinity to Escherichia coli supercoiled plasmid pBR322 DNA at 50 uM after 24 hrs using ethidium bromide by gel electrophoresis; outline: as §3

| Compound | Activity (Escherichia coli [1]) | Activity (Escherichia coli [2]) | Activity [3] | further results |
| --- | --- | --- | --- | --- |
| CC1(C)CC(Cl)CN(CCCCCN2CC(Cl)CC(C)(C)C2)C1 (stereo not drawn) | Active |  |  |  |
| CC1(C)CC(Cl)CN(CCCC[C@@H](C(=O)OCCCc2ccccc2)N2CC(Cl)CC(C)(C)C2)C1 (stereo partly drawn) |  | inactive | Active |  |
| O=C(O)CCCc1ccc(N(CCCl)CCCl)cc1 |  |  |  | Activity (Escherichia coli [4]): inactive; Activity (Escherichia coli [5]): inactive |
| CC1(C)CC(Cl)CN(CCCCCCN2CC(Cl)CC(C)(C)C2)C1 (stereo not drawn) | Active |  |  |  |
| CC1(C)CC(Cl)CN(CCCC[C@@H](C(=O)OCCc2ccccc2)N2CC(Cl)CC(C)(C)C2)C1 (stereo partly drawn) |  | Active | Active | Activity (Escherichia coli [6]): Active |
| CC1(C)CC(Cl)CN(CCCC[C@@H](C(=O)OCc2ccccc2)N2CC(Cl)CC(C)(C)C2)C1 (stereo partly drawn) |  | Active | Active | Activity (Escherichia coli [6]): Active |
| COC(=O)[C@H](CCCCN1CC(Cl)CC(C)(C)C1)N1CC(Cl)CC(C)(C)C1 (stereo partly drawn) |  | Active | Active | Activity (Escherichia coli [7]): Active; Activity (Escherichia coli [6]): Active; Activity [8]: Active; Activity [9]: Active |
| CC1(C)CC(Cl)CN(CCCN2CC(Cl)CC(C)(C)C2)C1 (stereo not drawn) | Active |  |  |  |
| CC1(C)CC(Cl)CN(CCCCN2CC(Cl)CC(C)(C)C2)C1 (stereo not drawn) | Active |  |  |  |
| CC1(C)CC(Cl)CN(CCCC[C@@H](C(=O)Oc2cccc3ccccc23)N2CC(Cl)CC(C)(C)C2)C1 (stereo partly drawn) |  | inactive | Active | Activity (Escherichia coli [10]): Active; Activity (Escherichia coli [11]): Active |
| COc1ccc(OC(=O)[C@H](CCCCN2CC(Cl)CC(C)(C)C2)N2CC(Cl)CC(C)(C)C2)c2ccccc12 (stereo partly drawn) |  | inactive | Active | Activity (Escherichia coli [10]): Active; Activity (Escherichia coli [11]): Active |
